From article PMC7845017 (ACS Central Science, 2021)

Legend:
Experiment in all cases: Broth microdilution MIC
P. aeruginosa PAO1 = assay type: cell-based, Pseudomonas aeruginosa; settings: P. aeruginosa PAO1, Müller-Hinton medium, 16–20 h at 37 °C; at least two independent duplicates
In short: (§1)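 MIC reported in μg/mL. Each strain was grown in Müller-Hinton medium and incubated for 16–20 h at 37 °C. Every strain was tested in at least two independent duplicates.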

K. pneumoniae NCTC418 = assay type: cell-based, Klebsiella pneumoniae; settings: K. pneumoniae NCTC418, Müller-Hinton medium, 16–20 h at 37 °C; at least two independent duplicates
In short: as §1

A. baumannii ATCC 19606 = assay type: cell-based, Acinetobacter baumannii; settings: A. baumannii ATCC 19606, Müller-Hinton medium, 16–20 h at 37 °C; at least two independent duplicates
In short: as §1

E. coli W3110 = assay type: cell-based, Escherichia coli; settings: E. coli W3110, Müller-Hinton medium, 16–20 h at 37 °C; at least two independent duplicates
In short: as §1

Substance | P. aeruginosa MIC (P. aeruginosa PAO1) | K. pneumoniae MIC (K. pneumoniae NCTC418) | A.baumannii MIC (A. baumannii ATCC 19606) | E. coli MIC (E. coli W3110)
ILPWKWPWWPWRR [sr-Indo] | >64 mg/L | 16 mg/L | 8 mg/L | 16 mg/L
KYKKALKKLAKLL [rac-SB1] | 2 mg/L | 16 mg/L | 2 mg/L | 1 mg/L
KYKKALKKLAKLL [sr-SB1] | >64 mg/L | >64 mg/L | >64 mg/L | 32 mg/L
KYKKALKKLAKLL [sr^1/3-SB1] | >64 mg/L | >64 mg/L | >64 mg/L | 16 mg/L
KYKKALKKLAKLL [sr^3/1-SB1] | >64 mg/L | >64 mg/L | >64 mg/L | 16 mg/L
VQWRAIRVRVIR [sr-DJK5] | >64 mg/L | >64 mg/L | >64 mg/L | 16 mg/L
polymyxin B [PMB, reference compound] | 0.25 mg/L | 0.25 mg/L | 0.25 mg/L | 0.25 mg/L
